The values that follow come from ChEMBL document CHEMBL1157643, “SAR and molecular mechanism study of novel acylhydrazone compounds targeting HIV-1 CA” (Bioorg Med Chem, 2010).

In general, EC50 refers to the concentration giving half of the maximal effect.

Molecules are shown by their SMILES. The source made the active and inactive calls. The calls are words filed in the database; no cut-off is given here.

For data set [1], the system named is Simian immunodeficiency virus. The data set is described as follows: Antiviral activity against SIV-induced syncytium in human CEM174 cells assessed as inhibition of virus-induced cytopathogenicity after 5 days. The class given is functional, organism-based. To be noted: CEM174, 120 h. An outline of the steps: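 CEM174 cells at 1 × 10⁵ cells/mL in 96-well format, infected with 100 TCID₅₀ SIV per well alongside serial dilutions of compound. Incubated 5 days at 37 °C, 5% CO₂, humidified. Syncytium (giant cell) formation scored microscopically. EC₅₀ = concentration protecting cells 50% against SIV cytopathogenicity.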
(In general: Protection from cytopathic effect is a common read-out in antiviral testing.)

Data set [2] in a line: Cytotoxicity against mock-infected human CEM174 cells after 5 days by MTT assay. Type of data set: cell-based. The settings on record: read-out: TC50. An outline of the steps: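 Uninfected CEM174 cells handled as in the antiviral assay (1 × 10⁵ cells/mL, compound dilutions, 5 days, 37 °C, 5% CO₂). Proliferation read by MTT reduction. TC₅₀ = concentration inhibiting cell proliferation by 50%.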

The nature of data set [3]: Therapeutic index, TC50 for human CEM174 cells to EC50 for SIV-induced syncytium in human CEM174 cells. Type of data set: cell-based. To be noted: read-out: TI. An outline of the steps:
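Ratio TC₅₀/EC₅₀. TC₅₀ comes from the MTT proliferation assay in uninfected CEM174 cells. EC₅₀ comes from microscopic scoring of syncytia in CEM174 cells infected with 100 TCID₅₀ SIV per well. Both were run over 5 days at 37 °C, 5% CO₂.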

Data set [4] has as its target Structural capsid protein (Human immunodeficiency virus 1) (UniProt Q76129). The data set can be described thus: Binding affinity to HIV1 capsid protein assessed as viral capsid assembly rate at 1 mM by ultraviolet spectrophotometry (RVb= 60.56 +/- 3.77 milliOD/min).
Data set [5] shares this target. The data set can be described thus: Binding affinity to HIV1 capsid protein assessed as inhibition of viral capsid assembly at 1 mM after 600 mins by turbidity-based ultraviolet spectrophotometry.

Chain of Structural capsid protein (Human immunodeficiency virus 1) (Q76129 as listed by the source): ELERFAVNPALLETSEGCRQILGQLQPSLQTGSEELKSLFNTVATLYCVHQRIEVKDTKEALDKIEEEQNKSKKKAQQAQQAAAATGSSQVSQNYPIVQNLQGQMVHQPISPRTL

As for `COc1ccc(C(=O)N[C@@H](Cc2c[nH]cn2)C(=O)N/N=C/c2ccc(Cl)cc2)cc1`, the EC50 in data set [1] amounted to 3.27 µM. For the same compound, the CC50 at 120 h in data set [2] is greater than 100 µM. In addition, in data set [3], the selectivity ratio is greater than 30.6. For the same compound, the Activity (milli optical density/minute) in data set [4] was determined as 8.89.

For `COc1ccc(C(=O)N[C@H](C(=O)N/N=C/c2ccc(Cl)cc2)[C@@H](C)O)cc1`, in data set [1], the EC50 worked out at 4.98 µM. The CC50 at 120 h in data set [2] is greater than 100 µM. The selectivity ratio in data set [3] is greater than 20.1. For the same compound, in data set [4], the Activity (milli optical density/minute) worked out at 49.5.

On to `CCC(C)[C@H](NC(=O)c1ccc(OC)cc1)C(=O)N/N=C/c1ccc(Cl)cc1` (mixture of isomers), for which the EC50 in data set [1] stood at 8.1 µM. The CC50 at 120 h in data set [2] was greater than 100 µM. Further, the selectivity ratio in data set [3] is greater than 12.3. Besides, the Activity (milli optical density/minute) in data set [4] came out at 10.2.

As for `CC[C@@H](C)[C@H](NC(=O)c1ccc(OC)cc1)C(=O)N/N=C/c1ccco1`, in data set [1], the concentration giving a half-maximal response (EC50) was found to be 1.7 µM. Also, in data set [2], the CC50 at 120 h is greater than 100 µM. The selectivity ratio in data set [3] is greater than 58.8. In addition, the Activity (milli optical density/minute) in data set [4] was found to be 5.82.

For the compound `Cc1ccc(S(=O)(=O)C[C@@H](Cc2ccccc2)C(=O)N/N=C/c2ccc3c(c2)OCO3)cc1`, the EC50 in data set [1] worked out at 0.17 µM.

As to `CC[C@@H](C)[C@H](NC(=O)c1ccc(OC)cc1)C(=O)N/N=C/c1ccc(C)cc1`, the concentration giving a half-maximal response (EC50) in data set [1] turned out to be 13.9 µM. In addition, in data set [2], the CC50 at 120 h is greater than 100 µM. The selectivity ratio in data set [3] was greater than 7.2. Moreover, the Activity (milli optical density/minute) in data set [4] amounted to 33.4. The inhibition result in data set [5] is “inactive”.

Consider `COc1ccc(/C=N/NC(=O)[C@H](Cc2c[nH]cn2)NC(=O)c2ccc(OC)cc2)cc1`, for which, in data set [1], the EC50 was found to be 0.41 µM. Further, the CC50 at 120 h in data set [2] was greater than 100 µM. Also, the selectivity ratio in data set [3] was greater than 244. Besides, the Activity (milli optical density/minute) in data set [4] was determined as 3.58. The inhibition entry in data set [5] was “Active”.

With `COc1ccc(C(=O)N[C@H](C(=O)N/N=C/c2ccc(C)cc2)[C@H](C)O)cc1`, the 50% effective concentration (EC50) in data set [1] is 8.17 µM. The CC50 at 120 h in data set [2] is greater than 100 µM. In data set [3], the selectivity ratio was greater than 12.2. For the same compound, in data set [4], the Activity (milli optical density/minute) worked out at 11.9.

Regarding `CC[C@@H](C)[C@H](NC(=O)c1ccc(OC)cc1)C(=O)N/N=C/c1ccc(O)cc1`, the EC50 in data set [1] stood at 4.15 µM. Moreover, the CC50 at 120 h in data set [2] was greater than 100 µM. Also, the selectivity ratio in data set [3] is greater than 24.1. Also, in data set [4], the Activity (milli optical density/minute) is 30.1.

Consider `COc1ccc(C(=O)N[C@@H](C)C(=O)N/N=C/c2ccccc2)cc1`, for which the concentration giving a half-maximal response (EC50) in data set [1] worked out at 6.41 µM. Moreover, the CC50 at 120 h in data set [2] was greater than 100 µM. In data set [3], the selectivity ratio is greater than 15.6.

As to `COc1ccc(C(=O)N[C@@H](Cc2c[nH]cn2)C(=O)N/N=C/c2ccc([N+](=O)[O-])cc2)cc1`, in data set [1], the EC50 was 4.4 µM. For the same compound, the CC50 at 120 h in data set [2] was greater than 100 µM. In addition, the selectivity ratio in data set [3] is greater than 22.7. Moreover, the Activity (milli optical density/minute) in data set [4] was 12.6.

Consider `CC[C@@H](C)[C@H](NC(=O)c1ccc(OC)cc1)C(=O)N/N=C/c1ccccc1`, for which the EC50 in data set [1] is 7.65 µM. The CC50 at 120 h in data set [2] was 77.9 µM. For the same compound, the selectivity ratio in data set [3] worked out at 10.2. Moreover, the Activity (milli optical density/minute) in data set [4] turned out to be 25.4.

`COc1ccc(C(=O)N[C@@H](Cc2ccc(O)cc2)C(=O)N/N=C/c2ccccc2)cc1`: the half-maximal effective concentration (EC50) in data set [1] was 4.61 µM. In data set [2], the CC50 at 120 h was greater than 100 µM. In data set [3], the selectivity ratio is greater than 21.7. In addition, the Activity (milli optical density/minute) in data set [4] is 32.5.

Take `COc1ccc(C(=O)N[C@@H](Cc2ccc(O)cc2)C(=O)N/N=C/c2ccc(O)cc2)cc1`: in data set [1], the EC50 came out at 7.81 µM. Further, the CC50 at 120 h in data set [2] was greater than 100 µM. Also, the selectivity ratio in data set [3] is greater than 12.8. Further, the Activity (milli optical density/minute) in data set [4] is 8.77.

For the compound `COc1ccc(C(=O)N[C@@H](Cc2c[nH]cn2)C(=O)N/N=C/c2ccc(C)cc2)cc1`, the EC50 in data set [1] is 1.55 µM. Moreover, the CC50 at 120 h in data set [2] is greater than 100 µM. Further, the selectivity ratio in data set [3] was greater than 64.5. For the same compound, the Activity (milli optical density/minute) in data set [4] is 6.05.

Turning to `COc1ccc(C(=O)N[C@@H](Cc2ccc(O)cc2)C(=O)N/N=C/c2ccco2)cc1`, the half-maximal effective concentration (EC50) in data set [1] was 9.03 µM. For the same compound, the CC50 at 120 h in data set [2] is 30.6 µM. The selectivity ratio in data set [3] came to 3.38. Further, the Activity (milli optical density/minute) in data set [4] is 19.1.

Take `COc1ccc(C(=O)N[C@H](C(=O)N/N=C/c2ccc(O)cc2)[C@@H](C)O)cc1`: the EC50 in data set [1] is 8.13 µM. Moreover, in data set [2], the CC50 at 120 h was greater than 100 µM. Also, in data set [3], the selectivity ratio is greater than 12.3. Further, in data set [4], the Activity (milli optical density/minute) was found to be 24.9.

For the compound `COc1ccc(C(=O)N[C@@H](Cc2c[nH]cn2)C(=O)N/N=C/c2ccc(O)cc2)cc1`, the EC50 in data set [1] came to 3.18 µM. In data set [2], the CC50 at 120 h is greater than 100 µM. Besides, in data set [3], the selectivity ratio is greater than 31.4. Moreover, the Activity (milli optical density/minute) in data set [4] amounted to 24.7.

For the compound `COc1ccc(C(=O)N[C@@H](Cc2c[nH]cn2)C(=O)N/N=C/c2ccccc2)cc1`, the EC50 in data set [1] was 0.56 µM. The CC50 at 120 h in data set [2] was greater than 100 µM. The selectivity ratio in data set [3] is greater than 179. Moreover, in data set [4], the Activity (milli optical density/minute) is 3.26. The inhibition result in data set [5] was “Active”.

Take `COc1ccc(C(=O)N[C@@H](Cc2c[nH]cn2)C(=O)N/N=C/c2ccco2)cc1`: the EC50 in data set [1] was 8.44 µM. In addition, the CC50 at 120 h in data set [2] is greater than 100 µM. Moreover, the selectivity ratio in data set [3] is greater than 11.8. The Activity (milli optical density/minute) in data set [4] is 29.3.

As to `COc1ccc(C(=O)N[C@H](C(=O)N/N=C/c2ccccc2)[C@H](C)O)cc1`, the EC50 in data set [1] came out at 0.77 µM. Further, the CC50 at 120 h in data set [2] is greater than 100 µM. In data set [3], the selectivity ratio was greater than 130. The Activity (milli optical density/minute) in data set [4] came out at 21.4.

Turning to `COc1ccc(C(=O)N[C@H](C(=O)N/N=C/c2ccccc2)C(C)C)cc1`, the EC50 in data set [1] was found to be 4.08 µM. Further, the CC50 at 120 h in data set [2] was greater than 100 µM. Moreover, in data set [3], the selectivity ratio is greater than 24.5.

On to `COc1ccc(C(=O)N[C@@H](Cc2ccc(O)cc2)C(=O)N/N=C/c2ccc(Cl)cc2)cc1`, for which the EC50 in data set [1] worked out at 14.9 µM. In data set [2], the CC50 at 120 h was found to be 40 µM. Besides, in data set [3], the selectivity ratio was found to be 2.69. In addition, the Activity (milli optical density/minute) in data set [4] was 24.3. Further, the inhibition entry in data set [5] is “inactive”.

Take `COc1ccc(C(=O)N[C@@H](Cc2ccc(O)cc2)C(=O)N/N=C/c2ccc(C)cc2)cc1`: the EC50 in data set [1] was determined as 5.21 µM. In data set [2], the CC50 at 120 h was found to be 41.1 µM. The selectivity ratio in data set [3] was determined as 7.9. For the same compound, in data set [4], the Activity (milli optical density/minute) came to 20.4.
